# From PubChem
# In the library only some 12% were active in any assay of this set; here they are far more common.
# MT stabilize HCS – stabilizes microtubules in HeLa cells; HeLa tubulin immunostaining HCS, 24 h; share of cells brighter than vehicle mean+2SD; hit rate 0.83% among 200,000; % tubulin-high responders, % at 10 µM;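 active means plate Z-score above 3 for both tubulin-high and condensed-nucleus cell shares, with cell loss under 80%, at 10 µM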;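 further: anti alpha tubulin signal scored within the nucleus-defined area of each cell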
# Lmaj promast – reduces viability of Leishmania major promastigotes; hit rate 9% among 200,000; inhibition, % at 10 µM; resazurin fluorescence viability; AID 1063; in the data active means inhibition above about 50%;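 further: promastigotes grown with compound for 44 hours at 28 °C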
# bCat nuc transl – modulators of beta-catenin nuclear translocation; HeLa beta-catenin nuclear translocation, immunofluorescence imaging; nuclear translocation activity, % at 5 µM; hit rate 0.3% among 190,000; AID 1665;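 active means nuclear translocation activity above 50% at 5 µM, with a well cell count of 50 or more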;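 further: per-cell ratio of nuclear to cytoplasmic median beta-catenin stain intensity; plate controls were DMSO negative control for no effect and GSK-3 inhibitor IX positive control for full effect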
#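 Test system: human HeLa cells, native beta-catenin. Compound dosing: 5 µM primary single dose, 0.1% DMSO, 0.02–20 µM confirmation series. Incubation: compound exposure 24 h at 37°C. Detection: beta-catenin immunostaining with DAPI counterstain, 20x imaging, 6 fields/well. Read-out basis: Nuclear/cytoplasmic beta-catenin signal ratio, % activation.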
# CHOP inh – inhibitors of CHOP induction in ER stress response; CHO-K1 CHOP-promoter luciferase, tunicamycin-induced, 15-18 h; inhibition, % at 10 µM; hit rate 3.8% among 220,000; AID 2732;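 active means compounds that reduced the stress-induced luciferase reporter signal by more than about 70% of percent inhibition, limit read from the data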;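 further: 0% = tunicamycin plus vehicle and 100% = wells without tunicamycin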
# Autophagy mod – autophagy modulation, high-content screen; MEF GFP-LC3 puncta imaging; test concentration mostly 10 µM; calls only at 10 µM (by protocol); hit rate 0.98% among 190,000; AID 463193;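 active means percentage of spot-positive cells more than 3 SD above its plate mean, without a fluorescence outlier flag or 80% toxicity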;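 further: spot-positive cell cutoff set from DMSO-treated cells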
# Dynein cargo inh – dynein cargo transport inhibition | 3617.4 mouse cells, GR-EGFP nuclear translocation imaging; test concentration mostly 20 µM; stimulated with dexamethasone, 1 µM; active compounds read low | z-score, hits read low | hit rate 0.47% among 220,000 | AID 1381;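 active means plate z-score of nuclear minus cytoplasmic receptor signal below a set negative limit, without overly bright fluorescence or cell loss, cut at about -3.5 in these data, passing the limit was not always enough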;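 further: z-score of nuclear minus cytoplasmic ring GR-EGFP intensity difference per well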
#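 Buffer or medium – tet-free medium with charcoal-stripped serum · Signal – automated 10x imaging of fixed Hoechst-stained cells · Also added – dexamethasone agonist, 1.0 µM final, for 30 min · Incubation – induction 48 h, compound 1 h, agonist 30 min · Read-out – GR-EGFP nuclear translocation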
# Numbers without * were called inactive; i = inactive; ? = inconclusive; · = not tested or not shown; + = active, no number.
SMILES,MT stabilize HCS,Lmaj promast,bCat nuc transl,CHOP inh,Autophagy mod,Dynein cargo inh
OCCC1CN(CC(c2ccccc2)c2ccccc2)CCN1C1CCCC1 (stereo not given),2.3,86.9*,0.3,33.6,i,-1.5
COCCN1C(=O)c2ccccc2C(C(=O)N2CCN(c3ccccc3)CC2)C1c1ccc(F)cc1 (stereo not given),1.5,40.7,-0.8,13.9,i,0.241
O=[N+]([O-])c1ccc(-c2nn(-c3ccccc3)cc2/C=N/n2c(-c3ccncc3)n[nH]c2=S)cc1,·,·,-0.6,94.4*,·,0.141
Cc1sc2nc(COC(=O)c3cccc(S(=O)(=O)N(C)c4ccccc4)c3)[nH]c(=O)c2c1C,2.5,-2.5,-0.1,0.4,i,1.72
CCc1nnc(NC(=O)c2ccc(S(=O)(=O)N(CC(C)C)CC(C)C)cc2)o1,3.7,96.3*,-7.5,·,i,1.59
COC(=O)CNC(=O)COC(=O)c1ccc(OC)c([N+](=O)[O-])c1,2.3,-6.2,-1.1,-5.7,i,-0.618
COC(=O)c1ccc(COc2ccc(/C=N/Nc3nc(C)cc(=O)[nH]3)cc2)cc1,·,·,1.5,-15.9,·,-0.285
COC(=O)c1ccc(/C=C(\C#N)C(=O)NC(C)c2ccccc2)cc1 (stereo not given),4.8,98.8*,-0.5,-7.7,?,-0.64
Cc1cc(C(=O)N/N=C/c2cc(Br)ccc2OC(=O)c2ccccc2)n[nH]1,4.4,-7.3,1.1,39.9,i,-0.618
O=C(C1CCN(C2CC(=O)N(Cc3ccccc3)C2=O)CC1)N1CCCCCC1 (stereo not given),2.7,86.8*,·,-17.2,i,-0.565
CCOC(=O)Cn1c(C)c(Br)c(=O)c2cccc(C)c21,3.2,-9.2,-1.1,91.9*,i,-0.287
CC(C)CC(c1nnnn1Cc1ccccc1)N1CCN(C(=O)c2ccco2)CC1 (stereo not given),4.8,64.9*,-6.5,-0.9,i,0.443
CCn1c(SCC(=O)c2c[nH]c3ccccc23)nc2cc(S(=O)(=O)N3CCOCC3)ccc21,3.2,65.7*,6.9,34.0,i,-1.65
CCCC(=O)N=C1SC2CS(=O)(=O)CC2N1c1ccc(-c2nc3ccc(C)cc3s2)cc1 (stereo not given),6.0,-7.6,1.4,77.3*,i,-1.06
Cc1cc(C)c2ccc(Cl)cc2n1,·,·,0.6,-1.5,·,-0.338
Cc1[nH]c2ccccc2c1C(=O)CSC(=S)N1CCOCC1,·,·,0.1,-6.2,·,0.35
COc1ccc(C2CC(c3ccc(Br)cc3)=NN2C(=S)Nc2ccccc2)cc1 (stereo not given),1.7,79.0*,-4.0,-5.3,i,0.413
O=C(c1cccc2cccc(O)c12)N1CCCCC1,1.8,-8.2,3.3,-4.1,+,-0.981
NC(=O)c1c(NC(=O)CCCn2cnc([N+](=O)[O-])n2)sc2c1CCCC2,0.9,54.5*,1.7,4.7,i,-0.339
O=C(CN1C2CCCC1CC(NC(=O)c1ccccc1)C2)Nc1nccs1 (stereo not given),2.3,23.1,1.1,2.5,i,0.233
COc1ccc2cc3cc(C(=O)NCCN4CCN(c5ccccc5F)CC4)oc3nc2c1,1.9,27.4,0.4,53.9,i,-0.48
CCc1nn(C(C)C(=O)Nc2cccc(C)c2C)c(=O)c2cc3occc3n12 (stereo not given),6.9,0.3,0.6,12.5,i,-0.355
O=[N+]([O-])c1ccc(N/N=C/c2cccc(O)c2O)c(S(=O)(=O)N2CCOCC2)c1,5.1,-0.3,1.7,-6.6,+,-0.212
CC(=O)Nc1ccc(S(=O)(=O)NCCc2ccccn2)cc1,3.2,-4.4,0.0,-17.0,i,-0.477
O=S(=O)(NC1CCCCC1NCc1ccco1)c1ccc(Cl)cc1 (stereo not given),2.5,11.6,-1.8,-2.2,i,0.0877
Cc1cccc2cc(CN(Cc3ccccc3)C(=S)NCCCN(C)C)c(=O)[nH]c12,2.3,77.7*,1.5,21.6,i,-0.062
COC(=O)N=Nc1c(O)n(Cc2ccccc2)c2ccccc12,·,·,-1.5,7.5,·,2.19
NC(=O)SCC(=O)Nc1ccc(Cl)c(Cl)c1,2.4,98.0*,-8.9,33.7,i,-0.406
Cc1ccc(NC(=O)CCNC(=O)c2ccco2)cc1,2.2,-1.9,3.2,10.6,i,-0.182
Cc1ccc(-n2nnnc2SCC(=O)c2cc(C)n(-c3cc(C)on3)c2C)cc1,7.5*,-6.6,5.7,-8.5,i,-0.423
